Assay results as given in paper PMC9704493 (RSC Advances, 2022).

Columns and labels:
[1] = system: MCF-7 breast cancer cells; experiment: MTT cell viability assay, MCF-7; type: cell-based, human; details: for GI50: Homo sapiens, MCF7, 72 h, read-out: GI50 values (M) mean ± SD, MCF-7; for Selectivity indices (SI), MCF-7: MCF-7 versus MRC-5 fibroblasts
In short: (§1)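 Cells were seeded at 3 × 10^3 per well and grown for 24 h at 37 °C/5% CO2. A T0 plate was read at dosing and the others after 72 h. MTT (5 mg mL−1 in PBS) was added for 2.5 h, formazan dissolved in DMSO, and absorbance read at 550 nm. GI50 was interpolated, in triplicate. SI compares MRC-5 with cancer-line activity.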

MCF-7 cells [2] = experiment: Cell count assay, MCF-7; type: cell-based; details: Homo sapiens, MCF7, 72 h, read-out: growth inhibition, cell count
In short: (§2)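 Cancer lines were grown in RPMI 1640 with 10% FBS and 1% glutamine at 37 °C/5% CO2, at ≤30 passages. Cells were seeded at 2 × 10^4 per well in 6-well plates and exposed to test compound at 5 or 10 μM for 72 h. Cells were counted by haemocytometer and expressed as % of control (mean ± SD), from 2 independent experiments in triplicate.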

MRC-5 fibroblasts = experiment: MTT cell viability assay, MRC-5 normal fibroblasts; type: cell-based, human; details: for GI50: Homo sapiens, MRC5, 72 h, read-out: GI50 values (M) mean ± SD, MRC-5; for more active against the carcinoma cell lines than MRC-5: selectivity over MRC-5
In short: as §1

HCT-116 cells [3] = experiment: Clonogenic assay, HCT-116 colony formation; type: cell-based, human; details: 24 h exposure, second group, printed as HCT-116; for colony formation: 10 μM
In short: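 HCT-116 cells (RPMI 1640, 10% FBS, 1% glutamine) were seeded at 400 per well in 6-well plates and left to attach for 24 h. They were given test compound at 5 or 10 μM for 24 h, with medium alone as control. Cells were then washed with cold PBS and grown in fresh medium at 37 °C until control colonies reached ≥50 cells. Colonies were methanol-fixed, stained with 0.05% methylene blue and counted. Survival fraction is % of control, from five independent trials (n = 2 each).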

[4] = system: HCT-116 colorectal carcinoma cells; experiment: MTT cell viability assay, HCT-116; type: cell-based, human; details: for Selectivity indices (SI), HCT-116: HCT-116 versus MRC-5 fibroblasts; for GI50: Homo sapiens, HCT-116, 72 h, read-out: GI50 values (M) mean ± SD, HCT-116
In short: as §1

[5] = system: caspases 3 and 7 in MCF-7 cells; experiment: Caspase-3/7 activity assay, MCF-7; type: cell-based, human; details: MCF-7, 5 and 10 μM, 72 h
In short: (§3)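 Cells kept in log growth (passaged twice weekly, 37 °C/5% CO2, ≤30 passages) were seeded at 3 × 10^3 per well in opaque white 96-well plates and allowed 24 h at 37 °C. Test compound was added at 5 and 10 μM from fresh 10 mM DMSO stocks for 72 h. Homogeneous caspase-3/7 reagent was added and mixed at 300–500 rpm for 30 s. After 30 min at room temperature, fluorescence was read at 499 nm and 521 nm. Experiments were run in triplicate and reported as mean ± SD.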

[6] = system: caspases 3 and 7 in HCT-116 cells; experiment: Caspase-3/7 activity assay, HCT-116; type: cell-based, human; details: HCT-116, 5 and 10 μM, 72 h
In short: as §3

HCT-116 cells [7] = experiment: Cell count assay, HCT-116; type: cell-based; details: Homo sapiens, HCT-116, 72 h, read-out: growth inhibition, cell count
In short: as §2

HCT-116 cells [8] = experiment: Cell cycle assay; type: cell-based, human; details: HCT-116, 5 and 10 μM, 24 h
In short: (§4)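 Cells were seeded in 10 cm dishes at 7 × 10^5 (control, 24 h) or 4 × 10^5 (48 and 72 h) per dish and left 24 h at 37 °C. They were then treated with test compound at 5 or 10 μM for 24 h. Floating and trypsinised cells were pooled, PBS-washed, held in cold hypotonic fluorochrome solution overnight at 4 °C in the dark, and analysed by flow cytometry (three internal repeats).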

PARP-1 in HCT-116 cells = experiment: Western blot of whole and cleaved PARP, HCT-116; type: cell-based, human; details: HCT-116, 5 and 10 μM, 24 h
In short: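 HCT-116 cells were seeded at 1–2 × 10^6 per dish, attached for 24 h, then exposed to test compound at 5 or 10 μM for 24 h. Lysate protein was measured by Bradford assay, and 50 μg per sample was run on SDS-PAGE and blotted to nitrocellulose. Blots were probed for PARP-1, with GAPDH as loading control, and quantified by densitometry. Data are mean ± SD of three independent experiments, analysed by ANOVA with Dunnett's test.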

ERK1/2 = experiment: Preliminary ERK1/2 inhibition experiments
MCF-7 cells [9] = experiment: Cell cycle assay; type: cell-based, human; details: 24 h; for accumulation of events in G2/M phase: control 11%
In short: as §4

| Compound | GI50 [1] | Selectivity indices (SI), MCF-7 [1] | inhibition at 10 µM (MCF-7 cells [2]) | GI50 (MRC-5 fibroblasts) | colony formation (HCT-116 cells [3]) | Selectivity indices (SI), HCT-116 [4] | GI50 [4] | caspase 3 and 7 activation [5] | caspase 3 and 7 activation [6] | more active against the carcinoma cell lines than MRC-5 (MRC-5 fibroblasts) | inhibition at 5 µM (HCT-116 cells [7]) | inhibition at 10 µM (HCT-116 cells [7]) | other results |
| --- | --- | --- | --- | --- | --- | --- | --- | --- | --- | --- | --- | --- | --- |
| N#Cc1ccc(-c2csc(NN=Cc3c(F)c(F)c(F)c(F)c3F)n2)cc1 [3a′, 2-(2-((Pentafluorophenyl)methylene)hydrazinyl)-4-(4-cyanophenyl) thiazole] | 1.7e-06 ± 3e-07 M | 6.8 | 90 to 95% | 1.16e-05 ± 6e-07 M | completely prevented colony formation | 2.8 | 4.2e-06 ± 1e-06 M |  |  |  |  |  |  |
| N#Cc1ccc(-c2csc(NN=Cc3sccc3Br)n2)cc1 [3b′, 2-(2-((3-Bromothiophen-2-yl)methylene)hydrazinyl)-4-(4-cyanophenyl) thiazole] | 3.9e-06 ± 5e-07 M | 5 |  | 1.95e-05 ± 3e-07 M | completely prevented colony formation | 12.2 | 1.6e-06 ± 2e-07 M | Significant dose-dependent caspase activation | Significant dose-dependent caspase activation | > 5 × | 50 to 55% | 90 to 95% |  |
| Cc1cccc(C=NNc2nc(-c3ccc(C#N)cc3)cs2)c1O [Compound 3f, 2-(2-(2-Hydroxy-3-methylbenzylidene) hydrazinyl)-4-(4-cyanophenyl) thiazole] | 1e-06 ± 4e-07 M | 17.3 | 100% | 1.73e-05 ± 7e-07 M | completely inhibiting colony formation | 10.8 | 1.6e-06 ± 1e-07 M | Significant dose-dependent caspase activation | Significant dose-dependent caspase activation | > 10 × |  |  | inhibition at 5 µM (MCF-7 cells [2]): 55 to 60%; Pre-G1 events (HCT-116 cells [8]): 5–8%; PARP-1 cleavage (PARP-1 in HCT-116 cells): induces concentration-dependent PARP-1 cleavage; whole PARP expression (PARP-1 in HCT-116 cells): down-regulation of whole PARP; ERK1/2 inhibition (ERK1/2): showed ERK1/2 inhibition; accumulation of events in G2/M phase (MCF-7 cells [9]; MCF-7, 5 μM): 23%; accumulation of events in G2/M phase (MCF-7 cells [9]; MCF-7, 10 μM): 28%; pre-G1 cell populations (MCF-7 cells [9]; MCF-7, 5 and 10 μM): negligible; SI over MRC-5 fibroblasts (MRC-5 fibroblasts; cancer cell line not given): > 10; inhibition of colony formation (HCT-116 cells [3]; 5 μM): completely inhibiting colony formation |
| N#Cc1ccc(-c2csc(NN=Cc3cc(Br)ccc3O)n2)cc1 [Compound 3h, 2-(2-(5-Bromo-2-hydroxybenzylidene) hydrazinyl)-4-(4-cyanophenyl) thiazole] | 7e-06 ± 3e-07 M | 2.3 | 65 to 70% | 1.58e-05 ± 2e-07 M |  | 3.6 | 4.4e-06 ± 3e-07 M |  |  |  |  |  |  |
| N#Cc1ccc(-c2csc(NN=Cc3c(Cl)cccc3Cl)n2)cc1 [Compound 3n, 2-(2-(2,6-Dichlorobenzylidene)hydrazinyl)-4-(4-cyanophenyl) thiazole] | 2.54e-05 ± 1.6e-06 M | 0.5 |  | 1.21e-05 ± 4e-07 M |  | 11 | 1.1e-06 ± 5e-07 M |  |  |  | 50 to 55% | 100% |  |
